In ChEMBL document CHEMBL1126653, “Structure-function studies of amphiphilic antibacterial peptides” (1993) one finds MIC and Hemolysis data, which are given here for four molecules.

One assay deals with Pseudomonas aeruginosa. Briefly: Compound tested for in vitro susceptibility against ATCC strain 27853 of Pseudomonas aeruginosa. In kind it is functional. To be noted: ATCC 27853. In outline: (§1)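 Microbroth dilution in Tryptic Soy Broth; inoculum 5×10^5 CFU/mL; plates incubated at 37 °C for 18-20 h; value reported as minimal inhibitory concentration (µg/mL).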
Assay [1] has as its system Enterobacter cloacae. Briefly: Compound tested for the antimicrobial activity against Enterobacter cloacae ROS. The assay is classed as functional. In short, it runs like this: (§2)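 MIC by microbroth dilution in Tryptic Soy Broth; inoculum 5×10^5 CFU/mL; plates incubated 18-20 h at 37 °C; assay pH approximately 7.4.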
The subject of another assay is Escherichia coli. The experiment in a line: Compound tested for in vitro susceptibility against ATCC strain 25922 of Escherichia coli. The assay is classed as functional. To be noted: ATCC25922. In outline: as §1
Assay [2] can be described thus: Hemolytic activity towards human erythrocytes is evaluated for magainin 2 at peptide concentration of 100 µg/mL. In kind it is functional. In outline:
(§3)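 Washed human erythrocytes from healthy volunteers (3 mL packed cells, PBS pH 7.4 washes, diluted to 20 mL) exposed to peptide in PBS at 25-200 µg/mL, 30 min at 37 °C; supernatant absorbance at 576 nm after centrifugation; 0.1% Triton X-100 taken as 100% hemolysis; duplicates.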

In assay [3] the test system is Acinetobacter calcoaceticus subsp. anitratus. Briefly: Compound tested for the antimicrobial activity against Acinetobacter anitratus. In kind it is functional, aeinetobacter anitrotap. In short, it runs like this:
as §2

Assay [4] in a line: Hemolytic activity towards human erythrocytes is evaluated for magainin 2 at peptide concentration of 50 µg/mL. In kind it is functional. In outline:
as §3

For the next assay, the system named is Klebsiella pneumoniae. Briefly: Compound tested for the antimicrobial activity against Klebsiella pneumoniae. The assay is classed as functional. In outline:
as §2

The nature of assay [5]: Hemolytic activity towards human erythrocytes is evaluated for magainin 2 at peptide concentration of 25 ug/mL. The assay is classed as functional. In outline: as §3
The subject of a further assay is Proteus mirabilis. Briefly: Compound tested for the antimicrobial activity against Proteus mirabilis. The assay is classed as functional. In outline: as §1
The test system of assay [6] is Salmonella enterica subsp. enterica serovar Anatum. Briefly: Compound tested for the antimicrobial activity against S. a natum. In kind it is functional, salmoneila anatum. In outline: as §1
The next assay has as its system Staphylococcus aureus. The experiment in a line: Compound tested for in vitro susceptibility against ATCC strain 29213 of Staphylococcus aureus. The assay is classed as functional. In outline: as §1
Assay [7] has as its system Enterobacter cloacae. Briefly: Compound tested for the antimicrobial activity against Enterobacter cloacae. In kind it is functional. In short, it runs like this: as §1
Assay [8] is described as follows: Hemolytic activity towards human erythrocytes is evaluated for magainin 2 at peptide concentration of 200 µg/mL. In kind it is functional. In outline:
as §3

The subject of the next assay is Shigella flexneri. Briefly: Compound tested for the antimicrobial activity against Shigella flexneri. In kind it is functional. In short, it runs like this:
as §2

What is called MIC is the lowest concentration that inhibits growth of the organism.

Values after ≈ are worked out from the molar mass of the structure shown. Peptide text beside a SMILES is read from it.

On to `CC(C)C[C@H](NC(=O)[C@H](Cc1c[nH]cn1)NC(=O)[C@H](CC(C)C)NC(=O)[C@H](Cc1c[nH]c2ccccc12)NC(=O)[C@H](Cc1c[nH]cn1)NC(=O)[C@H](Cc1c[nH]cn1)NC(=O)[C@H](C)NC(=O)[C@H](Cc1c[nH]c2ccccc12)NC(=O)[C@H](Cc1c[nH]cn1)NC(=O)[C@H](Cc1c[nH]cn1)NC(=O)[C@H](Cc1c[nH]c2ccccc12)NC(=O)[C@H](CC(C)C)NC(=O)[C@@H](N)Cc1c[nH]cn1)C(=O)N[C@@H](Cc1c[nH]c2ccccc12)C(=O)N[C@@H](Cc1c[nH]cn1)C(=O)N[C@@H](C)C(=O)N[C@@H](Cc1c[nH]c2ccccc12)C(=O)O` (H-HLWHHWAHHWLHLWHAW-OH), for which the MIC against Pseudomonas aeruginosa is 12.5 µg/mL (≈ 5.23 µM); with Enterobacter cloacae [1], 50 µg/mL (≈ 20.9 µM); against Escherichia coli it was 25 µg/mL (≈ 10.5 µM); in [3], under 0.39 µg/mL; in the assay with Klebsiella pneumoniae, over 100 µg/mL; with Proteus mirabilis it was over 100 µg/mL. Moreover, the minimal inhibitory concentration (MIC) in [6] is over 100 µg/mL; against Staphylococcus aureus, 50 µg/mL (≈ 20.9 µM); against Enterobacter cloacae [7], under 0.39 µg/mL; with Shigella flexneri it was 12.5 µg/mL (≈ 5.23 µM). For the same molecule, the Hemolysis in [2], in [4], in [5] and in assay [8] was 0% in each case.

Turning to `CC(C)C[C@H](NC(=O)[C@H](CCCCN)NC(=O)[C@H](CCCCN)NC(=O)[C@H](Cc1c[nH]c2ccccc12)NC(=O)[C@H](CCCCN)NC(=O)[C@H](CCCCN)NC(=O)[C@H](CCCCN)NC(=O)[C@H](C)NC(=O)[C@H](CCCCN)NC(=O)[C@H](CCCCN)NC(=O)[C@H](Cc1c[nH]c2ccccc12)NC(=O)[C@H](C)NC(=O)[C@@H](N)CCCCN)C(=O)N[C@@H](C)C(=O)N[C@@H](CCCCN)C(=O)N[C@@H](CCCCN)C(=O)N[C@@H](Cc1c[nH]c2ccccc12)C(=O)O` (H-KAWKKAKKKWKKLAKKW-OH), the MIC was over 200 µg/mL with Pseudomonas aeruginosa, 200 µg/mL (≈ 91.5 µM) against Escherichia coli and 200 µg/mL (≈ 91.5 µM) in the assay on Staphylococcus aureus.

Turning to `CC(C)C[C@H](NC(=O)[C@H](CCCCN)NC(=O)[C@H](CCCCN)NC(=O)[C@H](CC(C)C)NC(=O)[C@H](CC(C)C)NC(=O)[C@H](CCCCN)NC(=O)[C@H](CC(C)C)NC(=O)[C@H](CC(C)C)NC(=O)[C@H](CCCCN)NC(=O)[C@@H](N)CCCCN)C(=O)O` (H-KKLLKLLKKL-OH), the minimum inhibitory concentration (MIC) against Pseudomonas aeruginosa, with Escherichia coli and in the assay on Staphylococcus aureus was over 200 µg/mL each time.

As for `NCCCC[C@H](NC(=O)[C@H](CCCCN)NC(=O)[C@H](Cc1c[nH]c2ccccc12)NC(=O)[C@H](Cc1c[nH]c2ccccc12)NC(=O)[C@H](CCCCN)NC(=O)[C@H](Cc1c[nH]c2ccccc12)NC(=O)[C@H](Cc1c[nH]c2ccccc12)NC(=O)[C@H](CCCCN)NC(=O)[C@@H](N)CCCCN)C(=O)N[C@@H](Cc1c[nH]c2ccccc12)C(=O)O` (H-KKWWKWWKKW-OH), the figures for the minimum inhibitory concentration (MIC) in the assay with Pseudomonas aeruginosa, against Escherichia coli and with Staphylococcus aureus were 50 µg/mL (≈ 31.4 µM), 50 µg/mL (≈ 31.4 µM) and 12.5 µg/mL (≈ 7.86 µM), respectively.
